# Compound activity deposited in PubChem by several laboratories.
# Rows were chosen to be rich in hits. Some 3.2% of all compounds tested hit in one or more screens of this group.
# MEKK2mut PB1 HTS: signal of MEK5 binding to mutant human MEKK2 PB1 domain | hit rate 0.35% among 290,000 | percent response, % at 10 µM | bead flow cytometry, Alexa488-MEK5 binding to MEKK2 mutant; in the data active = percent response above about 24%, passing the limit was not always enough
# DSG3 Ab inh: human desmoglein-3 autoantibody binding inhibition. hit rate 0.48% among 310,000. AID 588358. DSG3-coupled beads, scFv-anti-DSG3-GFP binding, flow cytometry; hits give low values. P32926. binding (percent of control), % at 10 µM;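 active = binding more than 3 SD below its plate's average and above zero; inconclusive = below that plate limit but binding exactly zero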;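 also: hits lower antibody fragment binding to DSG3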
# UBC13 inh: human UBC13 polyubiquitination inhibition; UBC13 polyubiquitin chain formation, TR-FRET; inhibition, % at 20 µM; hit rate 0.47% among 330,000; AID 485273; in the data active = inhibition above about 45%, passing the limit was not always enough; inconclusive = no clear call, values can overlap the other calls
# MEKK2 WT-MEK5: raises or lowers MEK5 binding to wildtype human MEKK2 PB1 domain. AID 1531. bead flow cytometry, Alexa488-MEK5 binding to MEKK2 WT; actives lie on both sides. hit rate 1.1% among 290,000. Q9Y2U5. binding response (% of control), % at 10 µM; in the data active = binding response below about 67% or above about 130%; inconclusive = no clear call, values can overlap the other calls; inactive = in between
# Apaf-1 inh: blocks human Apaf-1 apoptosome activity | inhibition, % at 20 µM | O14727 | reconstituted apoptosome caspase-3 activity, DEVD-Rh110 fluorescence | hit rate 0.71% among 330,000; active = inhibition of at least 40% at 20 µM;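 also: plate controls were DMSO wells for no effect and DEVD-CHO caspase inhibitor wells for full effect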
#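 Material: cell-free apoptosome with Apaf-1, procaspase-3 and caspase-9; Buffer or medium: Hepes pH 7.5 with detergent and BSA; Reagent: cytochrome c trigger plus (Z-DEVD)2-Rh110 caspase-3 substrate; Times: compound with Apaf-1, dATP, procaspase-3 30 min, then 50 min reaction, room temperature; Technique: Rh110 fluorescence intensity.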
# MEKK3 PB1 HTS: raises or lowers MEK5 binding to the human MEKK3 PB1 domain; bead-based flow cytometry, Alexa488-MEK5 binding to MEKK3; actives lie on both sides; 0 = blocked by unlabeled MEK5, 100 = vehicle; binding response (% of control), % at 10 µM; hit rate 1.4% among 290,000;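 active = binding response more than 3 SD above or below the average of its plate-row segment, actives on both sides; inconclusive = wells at one plate position flagged as instrument error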;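 also: Alexa488 bead fluorescence after subtracting the streptavidin-only scavenger bead signal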
# MEKK2wt confirm: raises or lowers MEK5 binding to wildtype human MEKK2, retest. hit rate 2.4% among 5,900. AID 1892. bead flow cytometry, Alexa488-MEK5 binding to MEKK2 WT; actives lie on both sides. binding response (% of control), % at 10 µM. shares compounds with MEKK3 PB1 HTS; in the data active = binding response below about 16% or above about 210%; inactive = in between
# MEKK2mut confirm: signal of MEK5 binding to mutant human MEKK2, retest. bead flow cytometry, Alexa488-MEK5 binding to MEKK2 mutant. hit rate 2% among 5,900. shares compounds with MEKK3 PB1 HTS. percent response, % at 10 µM; in the data active = percent response mostly above about 71%, no sharp cut-off; inactive = mostly below about 38%;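 also: higher means compound restores mutant binding toward wildtype level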
# MEKK3 confirm: confirmation of inhibitors of MEK5 binding to human MEKK3 | shares compounds with MEKK3 PB1 HTS | bead flow cytometry, Alexa488-MEK5 binding to MEKK3; hits give low values | binding response (% of control), % at 10 µM | hit rate 1.8% among 5,900;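 active = binding response below 72% of control, or above a set upper limit, though filed actives all read lower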;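 also: 100% = DMSO only wells and 0% = binding blocked by excess unlabeled MEK5; lower values mean stronger disruption of MEK5 binding to MEKK3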
# Active calls of the source: *; ? = inconclusive; · = no result shown; [ ] = dose if it differs, or a comment.
SMILES,MEKK2mut PB1 HTS,DSG3 Ab inh,UBC13 inh,MEKK2 WT-MEK5,Apaf-1 inh,MEKK3 PB1 HTS,MEKK2wt confirm,MEKK2mut confirm,MEKK3 confirm
COc1ccc(-n2ncc3c(SCC(=O)OC(C)C)ncnc32)cc1,·,95,·,·,·,·,·,·,·
O=C(COC(=O)c1cccc(S(=O)(=O)N2CCCCC2)c1)NCc1ccccc1,·,102,-1,·,17,·,·,·,·
Clc1ccccc1-c1csc(Nc2cccnc2)n1,-40,112,6,59,4,47*[inhibitor],103,5,103
COc1cc(/C=N/NC(=O)C2(O)c3ccccc3-c3ccccc32)ccc1O,0,106,6,108,2,148*,99,-11,100
Cc1ccc(NC(=O)C(=O)NCCOc2ccc(Cl)cc2)c(C)c1,0,99,3,106,-7,128*,98,-1,102
N#Cc1c(-c2cccnc2)cc(-c2ccccc2)nc1N,21,111,15,111,-7,129*,97,-3,100
C[C@H](CO)N1C[C@H](C)[C@@H](CN(C)S(=O)(=O)c2cn(C)cn2)Oc2ccc(NC(=O)NC3CCCCC3)cc2C1=O,·,100,-4,·,-4,·,·,·,·
CCOC(=O)/C(=C/C=C1\Sc2cc(C)c(C)cc2N1CC)C(C)=O,-22,209,·,42*[inhibitor],·,90,87,-12,91
COCCNC(=O)Cn1c(=O)n(CCCCCC(=O)Nc2ccccc2)c(=O)c2sccc21,1,106,-2,107,0,135*,104,1,103
CCC(OC(=O)C1=Cc2ccccc2OC1)C(=O)NC1CCCC1 (stereo unspecified),11,106,2,114,-13,126*,97,0,102
COc1cc(CCC(=O)OCC(=O)Nc2nc(C)c(Cl)cc2Cl)cc(OC)c1OC,-32,82,0,12*[inhibitor],-22,102,95,-10,97
COc1ccc(-c2cc3ccccc3n2CC(O)CN2CCC(C)CC2)cc1 (stereo unspecified),16,112,8,149*,34,99,152,34,107
COc1ccc(NS(=O)(=O)c2ccc(C(=O)N3CCCCCC3)cc2)cc1,·,98,16,·,-1,·,·,·,·
CCCCN1C(=N)N([C@@H](CCC)CN2CCC[C@H]2CN2C(N)=NC[C@@H]2Cc2ccccc2)C[C@H]1[C@H](C)CC,·,107,37,·,34,·,·,·,·
Cc1cc(C)c(-n2c(SCc3nc4ccccc4s3)n[nH]c2=O)c(C)c1,24,·,-2,107,17,130*,83,-16,84
Cc1ccc(NC(=O)COc2ccccc2C(N)=O)cc1S(=O)(=O)N1CCCCCC1,·,96,11,·,28,·,·,·,·
Cc1ccc(C(C)C)c(OCCNCCc2ccccc2)c1,9,102,22,160*,27,112,98,-4,99
CC[C@]1(C(=O)OC)[C@H]2C(=O)N(Cc3ccccc3)C(=O)[C@H]2[C@H]2CN(C)C(=NCc3ccccc3)N21,·,103,·,·,4,·,·,·,·
O=C(NC1CCCC1)C(c1ccc(O)cc1)N(CC1CCCO1)C(=O)C1COc2ccccc2O1 (stereo unspecified),-1,74,-1,96,-9,99,·,·,·
CC(C)(C)NCc1cc(Cl)ccc1OCc1ccccc1F,-22,110,-20,70,9,75*[inhibitor],101,0,99
Cc1ccc(NC(NC(=O)c2ccccc2[N+](=O)[O-])C(Cl)(Cl)Cl)cc1 (stereo unspecified),0,116,-1,109,2,133*,98,3,99
C=CCn1c(SCC(=O)N2N=C(c3ccco3)CC2c2ccco2)nnc1-c1ccncc1 (stereo unspecified),-1,89,-5,94,0,66*[inhibitor],113,12,106
O=C(Nc1ccc2c(c1)OCO2)C(=O)c1c[nH]c2ccccc12,1,101,-3,100,-15,99,·,·,·
c1ccc(NCc2ccccn2)cc1,6,102,-6,130,-6,138*,94,-7,96
COc1ccc(C(=O)CSc2nnc(CNC(=O)c3ccccc3F)n2C)cc1OC,3,·,-1,104,5,97,·,·,·
SMILES,MEKK2mut PB1 HTS,DSG3 Ab inh,UBC13 inh,MEKK2 WT-MEK5,Apaf-1 inh,MEKK3 PB1 HTS,MEKK2wt confirm,MEKK2mut confirm,MEKK3 confirm
Cn1cc(C(=O)NS(=O)(=O)Nc2ccc(Br)cc2)c2ccccc21,3,101,-1,104,-7,102,·,·,·
COc1ccc(Cc2nnc(SCC(=O)NCCc3ccccc3)o2)cc1,1,99,4,93,-5,98,·,·,·
O=C(O)c1cccc(NC(=S)N/N=C/c2ccccn2)c1,6,95,-11,128,-7,159*,107,2,104
CCN(CC(=O)Nc1ccc(NC(C)=O)cc1)C(=O)c1ccccc1SCC(=O)N1CCCC1,·,92,14,·,-7,·,·,·,·
CCC(CCNC(=O)c1ccccc1)(CCNC(=O)c1ccccc1)[N+](=O)[O-],·,91,·,·,·,·,·,·,·
CCOC(=O)C1CCN(C2=C(NS(=O)(=O)c3ccc(Cl)cc3)C(=O)c3ccccc3C2=O)CC1,2,96,-46,97,14,103,·,·,·
CCCCc1nnc(NC(=O)CSc2nc(O)c(-c3ccccc3)c(=O)[nH]2)s1,533*,105,3,·,-1,117,102,0,103
C/C=C1\COC(C(=O)NCCCN2CCCC2=O)(C(F)(F)F)C=C1C=C(C)C (stereo unspecified),-7,105,-6,85,-2,78*[inhibitor],105,19,107
Cc1cc(C(=O)COC(=O)Cc2n[nH]c(=O)c3ccccc23)c(C)n1-c1cccc(C(F)(F)F)c1,1,105,3,104,21,136*,103,-2,101
O=C(Nc1ccccc1)c1cccc(C(F)(F)F)c1,1,109,2,108,-2,144*,104,1,105
